TRPN1 ag: zebrafish TRPN1 channel agonists, primary screen, cell-based, HEK293, calcium fluorescence; HEK293 zebrafish TRPN1-YFP, Fluo-8 calcium fluorescence; 100% = response to 87 µM carbachol; 0.18% of 220,000 active; transient receptor potential cation channel N1 (TRPN1/NompC), Danio rerio; activation, % at 3 µM;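 active = activation above its plate's cutoff, the mean activation of test wells on that plate plus 3 SD, cut at about 19% in these data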;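 note: 0% = DMSO alone and 100% = 87 µM carbachol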
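Material – zebrafish TRPN1-YFP in HEK293 cells · Doses – 3 µM single point · Schedule – dye 1 h 37 °C plus 30 min RT · Signal – Fluo-8 calcium fluorescence, excitation 470-495 nm, emission 515-575 nm · Read-out – % activation versus carbachol response · Control set – carbachol high, DMSO low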
ROMK primary: ROMK potassium channel modulators, primary screen, cell-based, thallium flux, MLSMR library; ATP-sensitive inward rectifier potassium channel 1 (Homo sapiens), P48048; Tet-inducible ROMK, thallium flux fluorescence; actives lie on both sides; B-score at 10 µM; 2% of 130,000 active; AID 1918, 2009;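 active = signal ratio slope over the read window, or its plate-corrected B-score, at least 3 SD from the plate mean, either direction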;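 note: B-score of the F/F0 ratio slope over 7 to 12 s after thallium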
ABCB1 inh: ABCB1 efflux pump inhibitors, primary screen, cell-based, multiplex, flow cytometry, ABCG2 counter-screen | inhibition, % at 6.6 µM | CCRF-Adr cells, JC-1 efflux | ATP-dependent translocase ABCB1 (Homo sapiens), P08183 | 0.067% of 190,000 active; in the data active = inhibition above about 40%;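 note: 0% = vehicle and 100% = reference inhibitor; higher value means more JC-1 retained so stronger ABCB1 efflux block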
ABCG2 inh: ABCG2 efflux pump inhibitors, primary screen, multiplex with ABCB1, IgMXP3 cells, flow cytometry; inhibition, % at 6.6 µM; JC-1 efflux; 0.1% of 190,000 active; AID 1325, 2008;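 active = inhibition above 80%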;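 note: 0% = DMSO and 100% = nicardipine control wells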
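Test system: ABCG2 IgMXP3 and barcoded ABCB1 CCRF-Adr cell mix; Schedule: cells with compound and JC-1, 10 min at 25 °C, rotating, no wash; Technique: flow cytometry of retained JC-1 fluorescence; Measure: % inhibition of efflux relative to nicardipine and DMSO; Controls: nicardipine high and DMSO low controls.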
TRPML3 ag: human TRPML3 channel agonists, primary screen, cell-based, HEK293 TRPML3-YFP, Fluo-8 calcium fluorescence, 3 µM; Mucolipin-3 (Homo sapiens), Q8TDD5; activation, % at 3 µM; 100% = the carbachol control signal; 0.29% of 220,000 active;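 active = activation above its plate's cutoff, the mean activation of the plate's test wells plus 3 SD, cut at about 12% in these data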;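 note: 0% = DMSO only wells and 100% = carbachol wells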
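Material: HEK293 cells stably carrying human TRPML3-YFP; compound dosing: single dose, 3 µM final nominal compound, 0.3% DMSO final; incubation: 1-h 37 °C dye load, 5-s basal, 120-s post-compound reads; technique: Fluo-8 intracellular calcium fluorescence, excitation 470-495 nm, emission 515-575 nm; read-out basis: percent activation from peak-to-basal fluorescence ratio, scaled between DMSO and carbachol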
Calb biofilm kill: clotrimazole potentiators killing C. albicans biofilm, primary screen, 4-compound mixtures; inhibition, % at 7.6 µM; C. albicans biofilm persisters + clotrimazole, fluorescence viability; primary screen in compound mixtures of four per well; 0.02% of 120,000 active;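 active = inhibition above 30.3% in the primary screen of four-compound pools, then above 30% when the compound was retested; inconclusive = passed the primary limit but could not be retested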;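 note: compounds exposed to preformed 24 h biofilms for 48 h; 0% = untreated biofilm control and 100% = clotrimazole plus chlorhexidine kill blank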
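Test system: C. albicans CAF4-2 wild-type biofilms; buffer or medium: RPMI/MOPS medium, pH 7.0; schedule: 24 h biofilm formation, then 48 h compound exposure, 37 °C; detection: Alamar Blue fluorescence; measure: percent inhibition of biofilm viability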
TRPN1 counter: zebrafish TRPN1 channel agonists, counter-screen for TRPML3 agonist project, cell-based, HEK293 TRPN1-YFP, Fluo-8 calcium; shares compounds with TRPML3 ag; 10% of 310 active; Fluo-8 calcium fluorescence; scaled: carbachol wells 100%, DMSO wells 0%; AID 1525, 2009; activation, % at 3 µM;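 active = mean activation over replicates above a set limit taken from the earlier TRPN1 channel primary screen, cut at about 19% in these data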;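 note: 100% = carbachol and 0% = 0.3% DMSO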
TRPML3 ag conf: human TRPML3 channel agonists, confirmation, cell-based, HEK293 TRPML3-YFP, Fluo-8 calcium, triplicate | shares compounds with TRPML3 ag | 80% of 310 active | activation, % at 3 µM | Fluo-8 calcium fluorescence; 100% set by carbachol, 0% by DMSO;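 active = activation above a set limit derived from the earlier primary screen, cut at about 12% in these data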
ROMK hit retest: ROMK channel modulator hit retest, confirmation, cell-based, thallium flux, duplicate, resupplied hits; shares compounds with ROMK primary; AID 1917, 2009; normalized thallium flux (F/F0 slope) at 10 µM; 54% of 3,000 active; fluorescence ratio; stronger effect = lower value;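 active = Flux at 10 µM at least 3 SD below or above vehicle control mean in one or both replicates; inconclusive = no clear call, values can overlap the other calls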
Numbers without * were called inactive; ? = inconclusive; . = no result shown. Many of the other results were omitted from the sample, so hits are more common in it than they were.

SMILES	TRPN1 ag	ROMK primary	ABCB1 inh	ABCG2 inh	TRPML3 ag	Calb biofilm kill	TRPN1 counter	TRPML3 ag conf	others
Cc1cc(Cl)ccc1NC(=S)NCc1ccccc1Cl	2	-0.03	1	5	0	19	.	.
Nc1nc2ccccc2n1C(=O)c1ccccc1	1	2.1*	1	4	1	13	.	.	ROMK hit retest=0.076
O=C(C1CCC(CNc2c(N3CCCCC3)c(=O)c2=O)CC1)N1CCCC1 (centres undefined)	3	0.97	.	.	1	8	.	.
CC(=O)c1ccc(Nc2cc(C)nc3c(C)cccc23)cc1	0	4.2*	0	2	0	24	.	.	ROMK hit retest=0.087
O=S(=O)(c1ccc(Cl)cc1Br)N1CCCCC1	0	-1.2	1	4	15*	.	-1	27*
CC(=O)c1ccc(NC(=S)NCCCN2CCOCC2)cc1	1	.	0	0	1	6	.	.
N#C/C(=C\c1cc2c(cc1Br)OCO2)C(=O)NCC1CCCO1 (centres undefined)	2	.	.	.	2	12	.	.
Cc1c(Br)c(C(=O)NCc2cc3cc(Cl)ccc3[nH]2)nn1C	2	-0.68	-2	10	1	11	.	.
CCCCOC(=O)N1CCOCCOCCOCC1	1	.	.	.	1	17	.	.
CN(C)C(=O)C1Cc2ccccc2CN1S(=O)(=O)c1cccs1 (centres undefined)	-1	1.4	0	9	0	9	.	.
Cc1cc(C(=O)CN2C(=O)NC3(CCCc4ccccc43)C2=O)c(C)n1Cc1ccccc1 (centres undefined)	1	2*	2	6	1	.	.	.	ROMK hit retest=0.079
Cc1[nH][nH]c(=O)c1N=Nc1ccccc1C#N	-2	-0.94	-1	18	1	-1	.	.
Cc1ccc(N2CCN(S(=O)(=O)N3CCCCC3)CC2)c(C)c1	0	-0.012	1	1	37*	9	4	132*
CCN(C1CCCCC1)S(=O)(=O)c1ccc(OC)c(C)c1	-1	-3.4*	1	2	26*	.	-3	87*	ROMK hit retest=0.066*
COc1cc(C)ccc1S(=O)(=O)N1CCCCCC1	1	0.69	1	2	94*	26	0	34*
Cn1c(=O)cc(SCC(=O)N2CCCC2)c2ccc(Cl)cc21	1	0.42	2	5	0	.	.	.
O=C1c2ccccc2-c2onc3ccc(N4CCCC4)c1c23	18	-5.6*	2	1	14*	11	51*	39*	ROMK hit retest=0.06*
CCOc1ccc(-n2nc3c(=O)n(CCN4CCCCC4)nc(C)c3c2C)cc1	0	-0.056	0	1	0	9	.	.
Cc1ccc(NC(=O)Cn2ccc([N+](=O)[O-])n2)cc1Cl	0	0.19	2	8	1	6	.	.
COc1cccc(CN(CC2CCCO2)S(=O)(=O)c2ccc(S(=O)(=O)N(C)C)cc2)c1 (centres undefined)	0	1.5	1	3	14*	.	1	17*
CC(c1ccccc1)N(NC(=O)C(O)(c1ccccc1)c1ccccc1)C(=O)c1ccccc1 (centres undefined)	-1	-1.7	0	-8	13*	11	-1	65*
O=c1nc(SCc2c(F)cccc2Cl)nc(-c2ccccc2)[nH]1	1	0.12	.	.	1	22	.	.
CCc1ccc(OCC(=O)N/N=C(\C)c2ccccc2OC(F)F)cc1	-1	0.19	0	0	0	6	.	.
Cc1ccccc1N1CCN(S(=O)(=O)c2ccccc2)CC1	-1	-0.72	0	1	65*	2	-2	36*
Cc1nc(S(=O)(=O)Cc2ccccc2Cl)nc2c1CCC2	2	0.73	0	0	1	5	.	.
SMILES	TRPN1 ag	ROMK primary	ABCB1 inh	ABCG2 inh	TRPML3 ag	Calb biofilm kill	TRPN1 counter	TRPML3 ag conf	others
COc1ccc2cc(C(=O)C3CCCN(C(=O)/C=C/c4ccccn4)C3)ccc2c1 (centres undefined)	-1	-0.77	1	16	1	10	.	.
O=C(Nc1ccncc1)Nc1ccc(F)c(Cl)c1	7	-0.91	1	14	12*	12	10	9
COc1ccc(Cn2c(O)c(C=Nc3ccc(O)cc3)c3ccccc3c2=O)cc1	0	0.33	4	-1	0	12	.	.
C/C(=N\NC(=O)CNc1cccc(Cl)c1C)C1CC1	-1	-0.8	0	1	1	5	.	.
CCOC(=O)c1[nH]c2ccccc2c1NC(=S)Nc1cccc(C)c1	-1	-0.14	1	3	0	14	.	.	ROMK hit retest=0.077
CCCOc1cc(N(CC)CC)ccc1/C=C(/C#N)c1nc2ccc(C)cc2[nH]1	18	-4.2*	26	44	13*	.	24*	13*	ROMK hit retest=0.039*
CN(CCOc1ccc(Cl)cc1)c1ccc(S(=O)(=O)N2CCCCC2)cn1	1	-4.4*	1	4	45*	.	0	47*	ROMK hit retest=?
Cc1ccc(S(=O)(=O)N2CCN(C)CC2)c(C)c1N(C)S(=O)(=O)c1ccc(Cl)cc1	1	-2.5	0	0	77*	.	5	58*
CC(/C=C/c1ccccc1)=N\NC(=O)c1cc(C)[nH]n1	0	-0.4	1	18	0	18	.	.
Cc1cc(C(C)(C)C)oc1C(=O)N(CC(=O)NC1CCCC1)Cc1ccccc1Cl	3	.	3	2	33*	.	2	34*	ROMK hit retest=0.054*
CCOC(=O)CN(C(=O)CNC(=O)c1cccs1)C(C(=O)NC1CCCCC1)c1cccs1 (centres undefined)	0	.	1	3	1	16	.	.	ROMK hit retest=0.075
COc1ccc(CNC(=O)[C@H](C)NC(=O)C2CCN(S(=O)(=O)c3ccc(C)cc3)CC2)cc1	0	0.67	0	0	0	.	.	.	ROMK hit retest=0.075
